Active and inactive are the calls of the source. No cut-off for these calls is given here.
Assays:
HeLa [1] = test: Inhibition of mitosis in human HeLa cells assessed as actin hyperfilamentation at 1 nM by FITC-phalloidin staining; type: functional, cell-based
How it was run: (§1)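 Cells treated with 1 nM compound before entry into mitosis, then fixed with formalin. Stained for microtubules with BODIPY-FL paclitaxel, actin with FITC-phalloidin, and DNA. Analysed by confocal microscopy for actin filamentation, microtubule structure and daughter-cell separation.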

HeLa [2] = test: Cytostatic activity against human HeLa cells; type: functional, cell-based
HCT-116 [3] = test: Cytostatic activity against human HCT116 cells; type: functional, cell-based
N2a [4] = test: Cytostatic activity against mouse Neuro2a cells; type: functional, cell-based
[5] = Drug localization in nuclear envelope of mouse Neuro2A cells at 1 nM after 1 hr by fluorescence microscopy; type: ADME, cell-based; settings: 0.001 µM
[6] = Drug localization in large vesicles of mouse Neuro2A cells at 1 nM after 1 hr by fluorescence microscopy; type: ADME, cell-based; settings: 0.001 µM
[7] = Drug localization in nuclear envelope of human HCT116 cells at 1 nM after 1 hr by confocal microscopy; type: ADME, cell-based; settings: hct-116, 1 h, 0.001 µM
[8] = Drug localization in large vesicles of human HCT116 cells at 1 nM after 1 hr by confocal microscopy; type: ADME, cell-based; settings: hct-116, 1 h, 0.001 µM
N2a [9] = test: Inhibition of mitosis in mouse Neuro2a cells assessed as chromatin compactness at 1 nM after 6 to 12 hrs by time-lapse microscopy; type: functional, cell-based
How it was run: (§2)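 Cells treated with 1 nM compound and followed by time-lapse microscopy imaging the compound's native fluorescence. Bleb formation and chromatin compaction scored at 6 h and 12 h after treatment.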

N2a [10] = test: Inhibition of mitosis in mouse Neuro2a cells assessed as bleb formation at 1 nM after 6 to 12 hrs by time-lapse microscopy; type: functional, cell-based; how it was run: as §2
HCT-116 [11] = test: Inhibition of mitosis in human HCT116 cells assessed as bleb formation at 1 nM after 6 to 12 hrs by time-lapse microscopy; type: functional, cell-based; how it was run: as §2
HCT-116 [12] = test: Inhibition of mitosis in human HCT116 cells assessed as chromatin compactness at 1 nM after 6 to 12 hrs by time-lapse microscopy; type: functional, cell-based; how it was run: as §2
HCT-116 [13] = test: Inhibition of mitosis in human HCT116 cells assessed as membrane scarring between daughter cells at 1 nM by confocal microscopy; type: functional, cell-based; how it was run: as §1
HCT-116 [14] = test: Inhibition of mitosis in human HCT116 cells assessed as hyperfilamentation of actin at 1 nM by FITC-phalloidin staining; type: functional, cell-based; how it was run: as §1
HCT-116 [15] = test: Inhibition of mitosis in human HCT116 cells assessed as microtubule disassociation at 1 nM by BODIPY-FL paclitaxel staining; type: functional, cell-based; how it was run: as §1
HeLa [16] = test: Inhibition of mitosis in human HeLa cells assessed as microtubule disassociation at 1 nM by BODIPY-FL paclitaxel staining; type: functional, cell-based; how it was run: as §1
HeLa [17] = test: Inhibition of mitosis in human HeLa cells assessed as membrane scarring between daughter cells at 1 nM by confocal microscopy; type: functional, cell-based; how it was run: as §1
N2a [18] = test: Inhibition of mitosis in mouse Neuro2a cells assessed as actin hyperfilamentation at 1 nM by FITC-phalloidin staining; type: functional, cell-based; how it was run: as §1
N2a [19] = test: Inhibition of mitosis in mouse Neuro2a cells assessed as microtubule disassociation at 1 nM by BODIPY-FL paclitaxel staining; type: functional, cell-based; how it was run: as §1
N2a [20] = test: Inhibition of mitosis in mouse Neuro2a cells assessed as membrane scarring between daughter cells at 1 nM by confocal microscopy; type: functional, cell-based; how it was run: as §1
HeLa [21] = test: Inhibition of mitosis in human HeLa cells assessed as chromatin compactness at 1 nM after 6 to 12 hrs by time-lapse microscopy; type: functional, cell-based; how it was run: as §2
HeLa [22] = test: Inhibition of mitosis in human HeLa cells assessed as bleb formation at 1 nM after 6 to 12 hrs by time-lapse microscopy; type: functional, cell-based; how it was run: as §2
[23] = Drug localization in lysosome of human HCT116 cells at 1 nM assessed as increase of fluorescence with acidity after 1 hr by spectrophotometric analysis; type: ADME, cell-based; settings: hct-116, 1 h, 0.001 µM

IC50 (HeLa [2]): 120 pM | IC50 (HCT-116 [3]): 540 pM | IC50 (N2a [4]): 92 pM | Activity [5]: Active | Activity [6]: Active | Activity [7]: Active | Activity [8]: Active | Activity [23]: Active
Compound: CC(=O)c1cc2c(cc1O)OC1=C(c3cc4cc(C(C)=O)c(O)cc4o3)CCC(c3cc4cc(C(C)=O)c(O)cc4o3)(c3cc4cc(C(C)=O)c(O)cc4o3)C12 (racemic)
Activity (HeLa [1]): Active | Activity (N2a [9]): Active | Activity (N2a [10]): Active | Activity (HCT-116 [11]): Active | Activity (HCT-116 [12]): Active | Activity (HCT-116 [13]): Active | Activity (HCT-116 [14]): Active | Activity (HCT-116 [15]): Active | Activity (HeLa [16]): Active | Activity (HeLa [17]): Active | Activity (N2a [18]): Active | Activity (N2a [19]): Active | Activity (N2a [20]): Active | Activity (HeLa [21]): Active | Activity (HeLa [22]): Active
